Source: ChEMBL document CHEMBL4261535, “Tetrahydroquinolinone derivatives as potent P-glycoprotein inhibitors: design, synthesis, biological evaluation and molecular docking analysis” (Medchemcomm, 2017)
The source made the active and inactive calls. The rule behind the calls is not given here.

Tests used:
[1] = n-octanol-water partition co-efficient, log P of the compound; assay type: physicochemical
[2] = organism: Homo sapiens; assay: Inhibition of p-gp in human MES-SA/DX5 cells assessed as increase in rhodamine 123 accumulation preincubated for 20 mins followed by rhodamine 123 addition and measured after 20 mins by flow cytometric method; assay type: cell-based
How it was run: (§1)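 Cells in serum-free RPMI at 5 × 10^5 cells per ml (MES-SA/DX5 taken off doxorubicin one day before). Compound 20 min at 37 °C, then 5 μM rhodamine 123 for 20 min at 37 °C. Washed twice in ice-cold PBS, kept on ice. Flow cytometry at 488 nm excitation, 530 nm emission, 20 000 cells. Gmean fluorescence expressed as a ratio to untreated cells. Verapamil was the positive control.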

[3] = system: MES-SA; assay: Increase in rhodamine 123 accumulation in human MES-SA cells at 5 to 100 uM preincubated for 20 mins followed by rhodamine 123 addition and measured after 20 mins by flow cytometric method; assay type: functional, cell-based; how it was run: as §1
[4] = organism: Homo sapiens; assay: Inhibition of p-gp in human MES-SA/DX5 cells assessed as potentiation of doxorubicin-induced cytotoxicity at 25 uM preincubated for 1.5 hrs followed by doxorubicin addition and measured after 48 hrs by MTT assay; assay type: cell-based
[5] = organism: Homo sapiens; assay: Inhibition of p-gp in human MES-SA/DX5 cells assessed as increase in rhodamine 123 accumulation preincubated for 20 mins followed by rhodamine 123 addition and measured after 20 mins by fluorescence microscopic method; assay type: cell-based
How it was run: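 MES-SA/DX5 seeded at 2 × 10^5 cells per ml and grown two days at 37 °C. Compound at 25 μM for 20 min, then rhodamine 123 at 5 μM final for 20 min. Cells washed three times with ice-cold PBS and resuspended in cold PBS. Imaged by fluorescence microscopy with a blue filter (510–560 nm). Untreated cells served as control.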

[6] = organism: Homo sapiens; assay: Inhibition of p-gp in human MES-SA/DX5 cells assessed as potentiation of doxorubicin-induced cytotoxicity at 5 uM preincubated for 1.5 hrs followed by doxorubicin addition and measured after 48 hrs by MTT assay; assay type: cell-based

| logP [1] | Compound | inhibition [2] | Activity [3] | inhibition [4] | inhibition [5] | inhibition [6] |
| --- | --- | --- | --- | --- | --- | --- |
| 2.35 | CC1=C(C(=O)OCc2cccnc2)C(c2ccccc2)C2=C(CCCC2=O)N1 (stereo not given) | Dose-dependent effect | inactive | – | – | – |
| 1.53 | COc1ccc(C2C(C(=O)OCc3cccnc3)=C(C)NC3=C2C(=O)CCC3)cc1 (stereo not given) | Dose-dependent effect | inactive | – | – | – |
| 1.4 | CC1=C(C(=O)OCc2ccccn2)C(c2ccco2)C2=C(CCCC2=O)N1 (stereo not given) | Dose-dependent effect | inactive | – | – | – |
| 1.88 | CC1=C(C(=O)OCc2ccccn2)C(c2cccc([N+](=O)[O-])c2)C2=C(CCCC2=O)N1 (stereo not given) | Dose-dependent effect | inactive | – | – | – |
| 2.72 | CC1=C(C(=O)OCc2ccccn2)C(c2ccccc2)C2=C(CCCC2=O)N1 (stereo not given) | Dose-dependent effect | inactive | – | – | – |
| 1.58 | CC1=C(C(=O)OCc2ccccn2)C(c2ccc(O)cc2)C2=C(CCCC2=O)N1 (stereo not given) | Dose-dependent effect | inactive | – | – | – |
| 1.51 | CC1=C(C(=O)OCc2cccnc2)C(c2ccccc2[N+](=O)[O-])C2=C(CCCC2=O)N1 (stereo not given) | – | inactive | Active | Dose-dependent effect | – |
| 1.73 | CC1=C(C(=O)OCc2ccccn2)C(c2ccc(C#N)cc2)C2=C(CCCC2=O)N1 (stereo not given) | Dose-dependent effect | inactive | – | Dose-dependent effect | Active |
| 2.23 | CCCC1C(C(=O)OCc2cccnc2)=C(C)NC2=C1C(=O)CCC2 (stereo not given) | Dose-dependent effect | inactive | – | – | – |
| 1.4 | CC1=C(C(=O)OCc2cccnc2)C(c2cccs2)C2=C(CCCC2=O)N1 (stereo not given) | Dose-dependent effect | inactive | Active | – | – |
| 2.24 | CC1=C(C(=O)OCc2ccccn2)C(c2ccc(Cl)cc2)C2=C(CCCC2=O)N1 (stereo not given) | Dose-dependent effect | inactive | – | – | Active |
| 2.6 | CCCC1C(C(=O)OCc2ccccn2)=C(C)NC2=C1C(=O)CCC2 (stereo not given) | Dose-dependent effect | inactive | – | – | – |
| 1.87 | CC1=C(C(=O)OCc2cccnc2)C(c2ccc(Cl)cc2)C2=C(CCCC2=O)N1 (stereo not given) | Dose-dependent effect | inactive | – | – | Active |
| 1.21 | CC1=C(C(=O)OCc2cccnc2)C(c2cccc(O)c2)C2=C(CCCC2=O)N1 (stereo not given) | Dose-dependent effect | inactive | – | – | – |
| 1.9 | COc1ccc(C2C(C(=O)OCc3ccccn3)=C(C)NC3=C2C(=O)CCC3)cc1 (stereo not given) | Dose-dependent effect | inactive | – | – | Active |
| 1.88 | CC1=C(C(=O)OCc2ccccn2)C(c2ccccc2[N+](=O)[O-])C2=C(CCCC2=O)N1 (stereo not given) | – | inactive | – | Dose-dependent effect | Active |
| 1.36 | CC1=C(C(=O)OCc2cccnc2)C(c2ccc(C#N)cc2)C2=C(CCCC2=O)N1 (stereo not given) | Dose-dependent effect | inactive | – | – | – |
| 1.51 | CC1=C(C(=O)OCc2cccnc2)C(c2ccc([N+](=O)[O-])cc2)C2=C(CCCC2=O)N1 (stereo not given) | Dose-dependent effect | inactive | Active | Dose-dependent effect | – |
| 2.17 | COc1cc(C2C(C(=O)OCc3ccccn3)=C(C)NC3=C2C(=O)CCC3)cc(OC)c1OC (stereo not given) | Dose-dependent effect | inactive | – | – | – |
| 1.03 | CC1=C(C(=O)OCc2cccnc2)C(c2ccco2)C2=C(CCCC2=O)N1 (stereo not given) | Dose-dependent effect | inactive | – | – | – |
| 2.05 | CC1=C(C(=O)OCc2cccnc2)C(c2ccc(Br)cc2)C2=C(CCCC2=O)N1 (stereo not given) | Dose-dependent effect | inactive | – | – | Active |
| 1.77 | CC1=C(C(=O)OCc2ccccn2)C(c2cccs2)C2=C(CCCC2=O)N1 (stereo not given) | Dose-dependent effect | inactive | – | – | – |
| 1.58 | CC1=C(C(=O)OCc2ccccn2)C(c2cccc(O)c2)C2=C(CCCC2=O)N1 (stereo not given) | Dose-dependent effect | inactive | – | – | – |
| 1.88 | CC1=C(C(=O)OCc2ccccn2)C(c2ccc([N+](=O)[O-])cc2)C2=C(CCCC2=O)N1 (stereo not given) | Dose-dependent effect | inactive | – | Dose-dependent effect | Active |
| 2.42 | CC1=C(C(=O)OCc2ccccn2)C(c2ccc(Br)cc2)C2=C(CCCC2=O)N1 (stereo not given) | Dose-dependent effect | inactive | – | Dose-dependent effect | Active |
